Measured values as given in ChEMBL document CHEMBL1955853, “Discovery of 3,4-dihydropyrimidin-2(1H)-ones with inhibitory activity against HIV-1 replication” (Bioorg Med Chem Lett, 2012).

Experiments:
[1] = Cytotoxicity against human CEMx174 cells; assay type: cell-based
In short: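 CC50 is the compound concentration that reduces viability of uninfected cells by 50%. Values are the geometric mean of two determinations, with each value within 25% of the mean.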

[2] = system: Human immunodeficiency virus 1; experiment: Antiviral activity against HIV1 LAI infected in human CEMx174 cells coexpressing GFP preincubated for 1 hr measured after 5 days by fluorimetry; assay type: functional, organism-based; conditions: Human immunodeficiency virus 1, LAI
In short: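 CEM reporter cells carrying an EGFP cassette driven by the HIV promoter were seeded at 4000 cells/well. They were infected with HIV-1 LAI at MOI 3 and incubated 5 days at 37 °C, 5% CO2. EGFP fluorescence intensity was read on a plate reader. Values are the geometric mean of two determinations, with each value within 25% of the mean.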

SMILES | CC50 [1] | EC50 [2]
CCC1=C(C(=O)OCC2CCCCC2)C(c2ccc(C#N)cc2)NC(=O)N1 (stereo not given) | > 10 µM | 0.061 µM
O=C1NC(c2ccccc2)=C(C(=O)OCC2CCCCC2)C(c2cccc(O)c2)N1 (stereo not given) | > 10 µM | > 10 µM
CCC1=C(C(=O)OCC2CCCCC2)C(c2cccc(N)c2)NC(=O)N1 (stereo not given) | > 10 µM | 0.159 µM
CCCC1=C(C(=O)OCC2CCCCC2)C(c2cccc(O)c2)NC(=O)N1 (stereo not given) | > 10 µM | 0.286 µM
CCC1=C(C(=O)OCC2CCCCC2)C(c2cccc(O)c2)NC(=O)N1 (racemic) | > 10 µM | 0.087 µM
CCC1=C(C(=O)OCC2CCCCC2)C(c2ccc(NC(C)=O)cc2)NC(=O)N1 (stereo not given) | > 10 µM | 0.063 µM
CCOC(=O)C1=C(C)NC(=O)NC1c1cccc(O)c1 (stereo not given) | – | > 10 µM
CC1=C(C(=O)OC2CCCCC2)C(c2cccc(O)c2)NC(=O)N1 (stereo not given) | > 10 µM | > 10 µM
CC1=C(C(=O)O)C(c2cccc(O)c2)NC(=O)N1 (stereo not given) | > 10 µM | > 10 µM
CCC1=C(C(=O)OCC2CCCCC2)C(c2cccc(O)c2)NC(=S)N1 (stereo not given) | > 10 µM | > 10 µM
Cc1nc(=O)[nH]c(-c2cccc(O)c2)c1C(=O)OCC1CCCCC1 | > 10 µM | > 10 µM
CCC1=C(C(=O)OCC2CCCCC2)C(c2ccc(NC)cc2)NC(=O)N1 (stereo not given) | > 10 µM | 0.108 µM
CCC1=C(C(=O)OCC2CCCCC2)C(c2ccc(Cl)cc2)NC(=O)N1 (stereo not given) | > 10 µM | 0.088 µM
Cc1ccnc2c1NC(=O)c1cccnc1N2C1CC1 [NEVIRAPINE] | > 10 µM | 0.15 µM
CC1=C(C(=O)OCC2CCCCC2)[C@@H](c2cccc(O)c2)NC(=O)N1 | > 10 µM | > 10 µM
CC1=C(C(=O)OCC2CCCCC2)C(c2ccccc2O)NC(=O)N1 (stereo not given) | > 10 µM | > 10 µM
CC1=C(C(=O)OCC2CCCCC2)C(c2cccc(O)c2)N(C)C(=O)N1 (stereo not given) | > 10 µM | > 10 µM
C#CC1=C(C(=O)OCC2CCCCC2)C(c2cccc(O)c2)NC(=O)N1 (stereo not given) | > 1 µM | 2.2 µM
CC(C)C1=C(C(=O)OCC2CCCCC2)C(c2cccc(O)c2)NC(=O)N1 (stereo not given) | – | > 10 µM
CCC1=C(C(=O)OCC2CCCCC2)C(c2ccc(N)cc2)NC(=O)N1 (stereo not given) | > 10 µM | 0.151 µM

SMILES | CC50 [1] | EC50 [2]
CCC1=C(C(=O)OCC2CCCCC2)[C@@H](c2cccc(O)c2)NC(=O)N1 | > 10 µM | > 10 µM
CCC1=C(C(=O)OCC2CCCCC2)C(c2ccc(O)cc2)NC(=O)N1 (stereo not given) | > 10 µM | 0.031 µM
O=C1NC(C2CC2)=C(C(=O)OCC2CCCCC2)C(c2cccc(O)c2)N1 (stereo not given) | > 10 µM | > 10 µM
O=C1NC(CCl)=C(C(=O)OCC2CCCCC2)C(c2cccc(O)c2)N1 (stereo not given) | > 3 µM | 0.359 µM
CCC1=C(C(=O)OCC2CCCCC2)C(c2cccc([N+](=O)[O-])c2)NC(=O)N1 (stereo not given) | > 10 µM | 0.335 µM
CCC1=C(C(=O)OCC2CCCCC2)C(c2ccc(F)cc2)NC(=O)N1 (stereo not given) | > 10 µM | 0.024 µM
CCC1=C(C(=O)OCC2CCCCC2)[C@H](c2cccc(O)c2)NC(=O)N1 | > 10 µM | 0.038 µM
CCC1=C(C(=O)OCC2CCCCC2)C(c2ccc([N+](=O)[O-])cc2)NC(=O)N1 (stereo not given) | > 10 µM | 0.141 µM
COc1cccc(C2NC(=O)NC(C)=C2C(=O)OCC2CCCCC2)c1 (stereo not given) | > 10 µM | 1.27 µM
CCC1=C(C(=O)OCC2CCCCC2)C(c2ccc(C(=O)OC)cc2)NC(=O)N1 (stereo not given) | > 10 µM | 0.122 µM
CC1=C(C(=O)OCC2CCCCC2)[C@H](c2cccc(O)c2)NC(=O)N1 | > 10 µM | 0.233 µM
CC1=C(C(=O)OCC2CCCCC2)C(c2ccc(O)cc2)NC(=O)N1 (stereo not given) | > 10 µM | 0.431 µM
CCC1=C(C(=O)OCC2CCCCC2)C(c2ccc(N(C)C)cc2)NC(=O)N1 (stereo not given) | > 10 µM | 0.177 µM
CC1=C(C(=O)OCC2CCCCC2)C(c2cccc(O)c2)NC(=O)N1C (stereo not given) | > 10 µM | > 10 µM
CC1=C(C(=O)OCC2CCCCC2)C(c2cccc(O)c2)NC(=O)N1 (racemic) | > 10 µM | 0.529 µM
CC1=C(C(=O)OCc2ccccc2)C(c2cccc(O)c2)NC(=O)N1 (stereo not given) | > 10 µM | > 10 µM
CC1=C(C(=O)OCC2CCCCC2)C(c2cccc(O)c2)NC(=S)N1 (stereo not given) | > 10 µM | > 10 µM
CCC1=C(C(=O)OCC2CCCCC2)C(c2ccc(C(=O)O)cc2)NC(=O)N1 (stereo not given) | > 10 µM | > 10 µM
CC1=C(C(=O)NCC2CCCCC2)C(c2cccc(O)c2)NC(=O)N1 (stereo not given) | – | > 10 µM
